# Rev-erbA mod: modulators of Rev-erb alpha DNA binding, primary screen, biochemical, FITC-DNA, fluorescence polarization, uHTS; Nuclear receptor subfamily 1 group D member 1 (Homo sapiens), P20393; Rev-erbα–FITC-DNA binding, 90 min; activity, % at 10 µM; 0.79% of 370,000 active;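 active = activity above about 14%, limit read from the data; passing the limit was not always enough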;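 note: 0% = DMSO wells with 35 nM protein and 100% = DMSO wells with 750 nM protein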
# Target sequence (P20393 whole entry, looked up): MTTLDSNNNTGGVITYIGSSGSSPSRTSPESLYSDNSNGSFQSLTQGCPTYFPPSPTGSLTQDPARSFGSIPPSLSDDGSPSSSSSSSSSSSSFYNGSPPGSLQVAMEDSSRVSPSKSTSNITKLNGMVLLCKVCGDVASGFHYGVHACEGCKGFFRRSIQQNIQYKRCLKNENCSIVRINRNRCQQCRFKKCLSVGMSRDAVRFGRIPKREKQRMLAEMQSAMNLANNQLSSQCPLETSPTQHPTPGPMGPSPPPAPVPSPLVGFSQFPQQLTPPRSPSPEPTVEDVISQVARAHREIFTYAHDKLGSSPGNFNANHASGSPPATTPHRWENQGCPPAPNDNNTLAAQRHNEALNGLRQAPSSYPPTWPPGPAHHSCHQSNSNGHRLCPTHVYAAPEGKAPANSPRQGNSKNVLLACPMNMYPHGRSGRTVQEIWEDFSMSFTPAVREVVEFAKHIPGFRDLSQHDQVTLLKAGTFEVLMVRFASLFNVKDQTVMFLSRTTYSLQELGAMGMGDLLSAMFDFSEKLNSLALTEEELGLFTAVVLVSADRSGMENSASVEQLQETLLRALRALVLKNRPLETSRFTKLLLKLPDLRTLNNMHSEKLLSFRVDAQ
# NR2E3 ag-1: NR2E3 agonists in two-hybrid cells, primary screen, cell-based, luminescence, CHO-S, Gal4-NCOR/VP16-NR2E3 | 0.35% of 360,000 active | Photoreceptor-specific nuclear receptor (Homo sapiens), Q9Y5X4 | inhibition of corepressor binding, % at 3.98 µM | AID 602229, 2012 | luciferase;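 active = inhibition above the mean of all tested compounds plus 3 SD, cut at about 70% in these data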;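 note: 0% = DMSO with NR2E3 transfected cells and 100% = cells lacking NR2E3 construct; higher means lower luciferase signal from less NR2E3 corepressor binding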
# NR2E3 ag-2: inhibitors of NR2E3-RetCOR corepressor binding, primary screen, NR2E3 agonist project, biochemical, TR-FRET, GST-NR2E3, biotin-RetCOR | Photoreceptor-specific nuclear receptor (Homo sapiens), Q9Y5X4 | 1536-well | inhibition of corepressor binding, % at 4.78 µM | 0.12% of 320,000 active | AID 2300, 2010;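 active = percent inhibition above the cutoff of mean plus 3 SD of all tested compounds, set per screening campaign, cut at about 20% in these data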;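 note: 0% = DMSO wells and 100% = biotin wells as full block of FRET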
#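 Material: NR2E3–RetCOR corepressor complex / Incubation: Compound–protein incubation for 5 h at 4 °C / Dosing: compound at 4.8 µM, single dose / Detection: time-resolved FRET / Benchmarks: high control biotin, low control 0.6% DMSO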
# rCAG binder: binders of r(CAG) RNA repeats, primary screen, biochemical, fluorescence. 1.3% of 370,000 active. r(CAG) RNA repeat, TO-PRO-1 dye displacement fluorescence. AID 651821, 2012. inhibition, % at 3 µM;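 active = inhibition above the plate cutoff, the mean of all test compounds on that plate plus 3 SD, cut at about 35% in these data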;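 note: 0% = DMSO alone and 100% = 100 µM mitoxantrone as full dye displacement; higher means more dye released from RNA so lower well fluorescence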
# PG9 Ab binder: binders of HIV-1 gp120 antibody PG9, primary screen, biochemical, TR-FRET. HIV-1 gp120 / PG9 antibody interaction. TR-FRET gp120-PG9 antibody binding. inhibition, % at 6.7 µM. 0.43% of 360,000 active. AID 624416, 2012; in the data active = inhibition above about 8.5%
# Rev-erbA confirm: modulators of Rev-erb alpha DNA binding, confirmation, biochemical, FITC-DNA, fluorescence polarization, single point. shares compounds with Rev-erbA mod. 90 min. activation, % at 25 µM. 61% of 3,000 active. AID 1259319, 2017;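 active = activation at or above a set limit, or at least 3 SD above the negative control mean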;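 note: 0% = 35 nM protein with DMSO and 100% = 750 nM protein high control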
# RORg DNA counter: modulation of RORgamma DNA binding, dose response, counter-screen for Rev-erb alpha modulator project, biochemical, fluorescence polarization, FITC-DNA. shares compounds with Rev-erbA mod. purified RORgamma protein-FITC-DNA binding. IC50, µM. 8% of 910 active. AID 1259320, 2017;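 active = Compounds whose fitted half-maximal concentration for disrupting protein-DNA binding is below 10 micromolar; the record names Rev-erb in its text, so the target is in doubt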
# Active calls of the source: *; i = inactive; . = not tested or not shown. Compounds with a hit are over-represented: about 2.6% of the library has one in this group of screens.
SMILES,Rev-erbA mod,NR2E3 ag-1,NR2E3 ag-2,rCAG binder,PG9 Ab binder,Rev-erbA confirm,RORg DNA counter
CCc1ccc(-c2cc(C(F)(F)F)n3nc(C(=O)Nc4cnn(Cc5ccccc5C)c4)cc3n2)s1,37*,-11,0,1,0,13,.
CCc1ccc([C@H]2[C@@H]3C(=O)C[C@@H]4C(=O)N(C)C(=O)[C@@H]4[C@@H]3CN2S(=O)(=O)c2ccc(C)cc2)cc1,16*,-3,.,5,0,1,.
CCc1sc2nc(SCC(=O)Nc3cc(C)on3)n(-c3cccc(OC)c3)c(=O)c2c1C,34*,-14,2,4,8,22*,.
CC(C)NC(=O)N(C)C[C@@H]1OCc2cnnn2CCCC(=O)N([C@H](C)CO)C[C@@H]1C,9,27,.,3,0,.,.
O=c1c2ccccc2nc2sc3ccccc3n12,22*,-130,0,-1,-1,32*,>40
Cn1c(=O)cc(OCCCC(=O)Nc2cc(Br)ccn2)c2ccccc21,-6,.,.,.,.,.,.
CCc1cc2c(=O)c(-c3cnn(-c4ccccc4)c3)c(C)oc2cc1OCC(=O)Nc1ccc(F)c(F)c1,31*,-34,-1,3,-1,13,.
Cc1ccc(NC(=O)c2sc3ncn(CC(=O)N4CCOCC4)c(=O)c3c2C)c(Br)c1,28*,-41,-1,0,-1,7,.
Cc1ccc2c(n1)sc1c(-c3ccccc3)c(C#N)c(N)nc12,49*,-7,3,1,1,38*,>40
O=C(O)CC/C(=C\c1cc([N+](=O)[O-])ccc1Cl)c1nc2ccccc2s1,2,-12,-1,25,-3,.,.
O=C(c1ccccc1)C1CC=CCC1C(=O)c1ccccc1 (stereo not given),1,17,.,1,2,.,.
CC1CCN(c2ccc3c(c2)S(=O)(=O)c2cccc(C(=O)NC[C@@H]4CCCO4)c2C3=O)CC1,18*,-13,.,-13,-2,5,.
COc1ccccc1OCCNC(=O)CN1C(=O)NC2(CCCCC2)C1=O,-4,-16,1,2,-1,.,.
CCCCCCN1C[C@H](n2cc(COC(=O)c3ccccc3)nn2)[C@@H](O)C[C@@H]1c1ccc(C)cc1,1,-5,.,4,-1,.,.
O=C(CSc1nnc(-c2ccncc2)n1-c1ccc(Cl)cc1)c1ccc(Cl)c(Cl)c1,31*,.,.,5,.,31*,>40
O=C(NCc1cc(C(F)(F)F)ccc1Cl)c1cccc2c1C(=O)c1ccc(Cl)cc1S2(=O)=O,32*,.,.,-2,-1,50*,>40
COc1cccc(NC(=O)c2ccccc2-c2ccccc2C(=O)O)c1,-4,-9,-1,2,0,.,.
CCCn1c(=S)[nH]c2cc(C(=O)N3CCN(c4ccc(F)cc4)CC3)ccc2c1=O,3,12,.,3,1,.,.
COc1ccc(C(C)(C)C)cc1NC(=O)c1ccccc1-n1cnnn1,8,-5,.,3,1,.,.
CC(C)CNC(=O)COC(=O)c1c2c(nc3ccccc13)/C(=C\c1cccs1)CC2,-8,8,.,20,5,.,.
CCc1ccc2c(CC(=O)Nc3cccc(S(=O)(=O)N4CCOCC4)c3)coc2c1,7,-31,5,11,-1,.,.
CCNC(=O)C1CCCN(C(=O)c2ccc(N(C)C)cc2)CC1 (stereo not given),6,21,.,0,0,.,.
COc1ccc(-c2coc3c(C(=O)NCc4ccc(F)c(F)c4)cccc23)c(C)c1,-1,30,.,4,1,.,.
Cc1nn(-c2ccccc2)c(Cl)c1/C=N/Nc1nncc(=O)[nH]1,25*,5,0,8,-4,18,.

# Source: PubChem BioAssay (several laboratories)
